Screening data deposited in PubChem BioAssay by several laboratories.
Shown are actives, neighbours in structure and some others; about 3.8% of the full set was active somewhere.
RAM network inh – blocks the yeast RAM network; inhibition, % at 50 µM; S. cerevisiae dse1pr::URA3 reporter, 5-FOA growth OD615, 2 d; analog-sensitive cbk1-as2 kinase mutant strain; AID 868; actives 1.8% (n = 190,000);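 active = inhibition above a set limit, 3 SD over mean compound inhibition, cut at about 8.4% in these data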;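 note: inhibition rescues growth on 5-FOA so higher OD means more RAM inhibition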
Measles CPE – protection of cells from measles virus. actives 1.5% (n = 140,000). Measles virus-infected cells, CPE protection, absorbance. AID 841. protection (pct of control), % at 4 µM; in the data active = protection mostly above about 24%, no sharp cut-off; inactive = mostly below about 26%
sdo1 growth – compounds rescuing growth of sdo1-depleted yeast, bone marrow failure model | S. cerevisiae sdo1-depleted JHY4D growth rescue, OD600 30 h; stronger effect = higher value; pdr5 snq2 efflux-pump mutant strain | z-score at 10 µM | actives 0.21% (n = 140,000);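 active = z-score above 3 at both the 24 hr and the 30 hr optical density reads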
BB579 growth dn – yeast BB579 growth reduction in restrictive medium. inhibition, % at 10 µM. AID 804. actives 0.51% (n = 140,000). S. cerevisiae BB579 growth, OD615, 48 h;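 active = inhibition above a set limit, 3 SD over the mean compound inhibition, cut at about 44% in these data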
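System: Saccharomyces cerevisiae DeaD strain BB579, replicative lifespan model yeast | Buffer or medium: Restrictive glucose-based CSMM-D medium | Times: 4 h preincubation and 48 h exposure at 30 °C | Detection: OD615 turbidity measurement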
Yeast life ext – yeast lifespan extension; inhibition of the nicotinamide effect, % at 10 µM; S. cerevisiae growth with nicotinamide, OD615; deaD strain in restrictive glucose medium; AID 775; actives 0.68% (n = 130,000);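 active = inhibition above a set limit, placed 3 SD over the median of all compounds, cut at about 26% in these data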
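System: Modified budding yeast, DeaD strain | Buffer or medium: Restrictive glucose medium | Also added: 1.5 mM nicotinamide | Doses: 10 µM single point, 0.25% DMSO | Schedule: 48 h compound exposure at 30 °C, humidified | Detection: Absorbance at 615 nm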
Of the large screens only hits and unclear results are named; the others gave an inactive call.

CN(C)/C=C(\C(=O)c1ccc(F)cc1F)c1nnnn1-c1ccccc1	none
CCCCCCCCC/C(=N\O)c1ccccn1	BB579 growth dn 99.6
COc1cc(C)ccc1OCCCON1C(=O)CCC1=O	none
Cc1cc(C)cc(NC(=O)CN2CCC(NC(=O)Cc3ccccc3)CC2)c1	Yeast life ext 26.7
CN1CCN(c2ncnc3c2[nH]c2ccc(F)cc23)CC1	Measles CPE 50.4
Cc1cc(NC(=O)CCC(=O)N(CC(=O)NCC2CCCO2)c2ccc3c(c2)OCCO3)no1 (stereo not given)	none (no result: Yeast life ext)
CNCc1ccccc1Sc1ccc(OC)c(OC)c1	Measles CPE 40.1
CCOc1ccc(C(O)C(CN2CCOCC2)c2ccccc2)cc1 (stereo not given)	none
CCCS(=O)(=O)n1nc(-c2ccc(C)cc2)cc1N	none
CN(C)S(=O)(=O)c1cccc(NC(=O)COC(=O)c2c[nH]c(=O)[nH]c2=O)c1	none (no result: Measles CPE, sdo1 growth, BB579 growth dn, Yeast life ext)
CCCC(=Nc1ccccc1OC)C1=C(O)CC(c2ccccc2)CC1=O (stereo not given)	Yeast life ext 58.7
N#CC1=C(N)OC2=C(C(=O)CC(c3ccccc3)C2)C1c1cccnc1 (stereo not given)	none
Cc1cc(OCc2ccc(C(=O)NN=C3CCCC3)cc2)ccc1Cl	BB579 growth dn 96.9
CCn1c(C(=O)NCCCc2ccccc2)cc2sccc21	RAM network inh 10.3
Cc1cccc(S(=O)(=O)c2c(N)n(-c3ccccc3)c3nc4ccccc4nc23)c1	none
CCCCN1C=CC(=C2C(=O)c3ccccc3C2=O)C=C1	none (no result: Measles CPE, sdo1 growth, BB579 growth dn, Yeast life ext)
COc1cccc(N=c2oc3ccc(OC)cc3cc2-c2nc3ccccc3[nH]2)c1	Measles CPE 46.9
CC12CCC(C(=O)Nc3nc4ccccc4s3)(OC1=O)C2(C)C (stereo not given)	none (no result: Measles CPE, sdo1 growth, BB579 growth dn, Yeast life ext)
COc1ccc(C2C(C(=O)NCc3ccccn3)CCC(=O)N2c2cc(OC)c(OC)c(OC)c2)cc1 (stereo not given)	none (no result: Measles CPE, sdo1 growth, BB579 growth dn, Yeast life ext)
COc1ccc(/C(=C/c2ccc(OC(F)F)c(OC)c2)C(=O)O)cc1OC	Measles CPE 60
CC(=O)NCCOc1cccc(OCCNC(C)=O)c1	none
O=C(Nc1ccc2c(c1)OCO2)Nc1ccc2c(c1)OCO2	none (no result: Measles CPE, sdo1 growth, BB579 growth dn, Yeast life ext)
O=S(=O)(NCc1ccccc1)c1cccc2cccnc12	Measles CPE 43.4
CCOC(=O)c1sc2nc(CC(=O)OC)nc(NCc3ccco3)c2c1C	RAM network inh 10.7
Cc1cccc(N(CC(=O)NCc2ccc(F)cc2)C(=O)c2csnn2)c1C	none (no result: Measles CPE, sdo1 growth, BB579 growth dn, Yeast life ext)
CC(=O)C1=C(C)N(Cc2ccccc2)C(=O)N[C@@H]1c1cccc(C(F)(F)F)c1	Yeast life ext 29.3
O=C(CNC(=O)c1ccco1)OC(C(=O)c1ccccc1)c1ccccc1 (stereo not given)	none
CCN(CC)S(=O)(=O)c1ccc(OC)c(NC(=O)C2CC(=O)N(c3ccc(C)cc3)C2)c1 (stereo not given)	none (no result: Measles CPE, sdo1 growth, BB579 growth dn, Yeast life ext)
O=C1c2cccc3c([N+](=O)[O-])ccc(c23)C(=O)N1c1ccc(Cl)cn1	Yeast life ext 33
CCOc1ccc(NC(=O)CSCc2cnn(-c3ccccc3)c2-n2cccc2)cc1	RAM network inh 10
C=CCN(CC=C)C(=S)Nc1ccc(OC)c(OC)c1	none (no result: Measles CPE, sdo1 growth, BB579 growth dn, Yeast life ext)
Cc1ccc(S(=O)(=O)Oc2ccc3c(c2)O/C(=C\c2cccnc2)C3=O)cc1	Measles CPE 33
CCC(=O)Nc1cccc(C(=O)/C=C/c2cc(Br)ccc2OC)c1	RAM network inh 9.6
CCC1CCC2(CC1)NNC(=S)NN2	none
O=c1cc(N2CCCCC2)c(-c2ccccc2)nn1Cc1ccc(Cl)cc1Cl	Measles CPE 43
C/C(=N\NC(=O)C(N)=O)c1cccc(C(F)(F)F)c1	none (no result: Measles CPE, sdo1 growth, BB579 growth dn, Yeast life ext)
Cn1nc(CSc2ccccc2)c(C=O)c1Cl	none (no result: Measles CPE, sdo1 growth, BB579 growth dn, Yeast life ext)
CCOC(=O)c1cnc(-n2nc(C)cc2C)nc1NC1CCCCC1	BB579 growth dn 98
COc1ccc(S(=O)(=O)CC2(O)CCN(C(=O)CC(C)C)CC2)cc1	none (no result: Measles CPE, sdo1 growth, BB579 growth dn, Yeast life ext)
COc1cnc(-c2ccccc2)nc1Oc1ccc(C(C)(C)C)cc1	RAM network inh 11.0 (no result: Measles CPE)
Cc1ccc(C(=O)c2c[nH]c(C(=O)NCc3cccnc3)c2)cc1	Measles CPE 27.8
CC(=O)NCCOc1ccc2oc3ccccc3c2c1	Measles CPE 47
c1ccc(-c2ccccn2)nc1	none
CCOc1ccc(N2CCc3c(C)nc(SC)nc32)cc1	none (no result: Measles CPE, sdo1 growth, BB579 growth dn, Yeast life ext)
COc1ccc(C(=O)N2CCN(c3ccc([N+](=O)[O-])c(-n4nc(C)cc4C)c3)CC2)cc1	Measles CPE 23.1
Cc1ccc(Nc2nc(CSc3nnc(-c4cccnc4)n3-c3ccccc3C)cs2)cc1	Measles CPE 53.4
Cc1ccc(C(C(=O)Nc2ccc3c(c2)OCO3)N(C)C(=O)Cc2c[nH]c3ccccc23)cc1 (stereo not given)	none
CC(=O)c1ccc2c(c1)C1C=CCC1C(c1ccc(S(=O)(=O)N3CCOCC3)cc1)N2 (stereo not given)	Measles CPE 90
CC1CCCCC1NC(=O)/C(C#N)=C/c1ccccc1F (stereo not given)	Yeast life ext 63
Cc1cccc(C(=O)NNC(=O)CCC(=O)Nc2cccc(Cl)c2C)c1	Measles CPE 35
Cc1cccc(C)c1NC(=O)N1CCC(N2CCCCC2)CC1	none
Cc1cc(C)c2c(N=NN(C)C)[nH]nc2n1	BB579 growth dn 73
CSCCC(NC(C)=O)C(=O)Oc1ccc2c3c(c(=O)oc2c1)CCCC3 (stereo not given)	none
CC(C)C(=O)NCc1cc(-c2ccccc2)no1	none (no result: Measles CPE, sdo1 growth, BB579 growth dn, Yeast life ext)
Cc1ccccc1Nc1nnc(SCC(=O)Nc2ccccc2[N+](=O)[O-])s1	RAM network inh 8.7
COC(=O)COC(=O)c1ccc(-n2nnnc2SC)cc1	Measles CPE 53.7
CCOc1cc(C#N)c(NC(=O)c2cccnc2Cl)cc1OCC	none
COc1ccccc1CNC(=O)c1nn(-c2ccc(C)cc2)c(=O)c2c1c1ccccc1n2C	RAM network inh 9.4
CCN(CCNC(=O)C1CCN(S(=O)(=O)CC)CC1)c1ccccc1	Measles CPE 59.8
N#C/C(=C\c1cn[nH]c1-c1ccccc1)C(=O)NC1CCCCCC1	none
CC(=O)c1cc(C#N)c(SCc2ccccc2C#N)nc1C	none (no result: Yeast life ext)
CCOc1ccc(-c2[nH]ncc2-c2csc(C)n2)c(O)c1	none
CCOc1cccc(C(=O)Nc2ccc3oc(Cc4ccc(Cl)cc4)nc3c2)c1	RAM network inh 11, Measles CPE 33
CC(C)(C)n1nnnc1C(c1ccc(C(F)(F)F)cc1)N(Cc1ccccc1)Cc1ccco1 (stereo not given)	RAM network inh 11
O=C(NCc1ccccn1)C1CCCCC1	none (no result: Measles CPE, sdo1 growth, BB579 growth dn, Yeast life ext)
CCOC(=O)N1C=CC=C[C@@H]2[C@@H](N3C(=O)c4ccccc4C3=O)C(=O)N21	none
Cc1ccc(C(=O)NCc2ccccn2)cc1Cl	none (no result: Measles CPE, sdo1 growth, BB579 growth dn, Yeast life ext)
CC(=O)c1c(C(=O)O)[nH]c(C(=O)O)c1C	none (no result: Measles CPE, sdo1 growth, BB579 growth dn, Yeast life ext)
COc1ccc(CCN2C(=O)N(c3ccc(OC)cc3)C(=O)C2CC(=O)Nc2ccccc2)cc1 (stereo not given)	RAM network inh 9.1 (no result: Measles CPE, sdo1 growth, BB579 growth dn, Yeast life ext)
CCS(=O)(=O)N1Cc2ccccc2CC1C(=O)N1CCN(c2ccccc2)CC1 (stereo not given)	Measles CPE 61.8
CSc1nc2c(c(=O)n1-c1ccc(C)cc1)SCC2	none
